RGS4 block – human RGS4 inhibition; P49798; AID 463165; 310,000 compounds, 0.45% hits; HEK293 M3R/RGS4 inducible, Fluo-4 calcium flux; stronger effect = higher value; triggered by carbachol at its EC20; B-score at 10 µM;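 active = B-score, a plate-corrected calcium signal, over three deviations above library mean, with baseline fluorescence within five deviations of library mean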;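 also: RGS4 expression induced by doxycycline in cells with stable M3 receptor; B-score is computed from the integrated fluorescence ratio over baseline after carbachol; higher B-score means a larger calcium signal and so more RGS4 inhibition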
Target sequence (P49798 whole entry, looked up): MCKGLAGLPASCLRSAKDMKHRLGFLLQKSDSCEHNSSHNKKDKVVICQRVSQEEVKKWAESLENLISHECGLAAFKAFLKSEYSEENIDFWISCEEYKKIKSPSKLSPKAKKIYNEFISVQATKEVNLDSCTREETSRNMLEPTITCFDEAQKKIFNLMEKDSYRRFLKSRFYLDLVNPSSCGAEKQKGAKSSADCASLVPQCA
RGS4 pot – RGS4 potentiation or activation. AID 463111. B-score at 10 µM. HEK293 M3R/inducible RGS4, carbachol calcium flux Fluo4; stronger effect = lower value. 310,000 compounds, 0.92% hits;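 active = B-score of the integrated calcium signal more than 4 SD below the library mean, with starting fluorescence not abnormally high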;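 also: negative B-score means reduced calcium response which marks RGS4 activation or potentiation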
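Assay system: HEK293 FlpIn-TREx cells, stable M3R, doxycycline-inducible RGS4 / Probe or stimulus: carbachol, ECmax concentration / Times: overnight RGS4 induction, 30 min dye load 37 °C, 20 min compound RT / Signal: kinetic calcium fluorescence imaging with Fluo4-AM dye, 2 µM / Measure: Agonist-evoked peak-minus-minimum fluorescence over baseline, integrated ratio, B score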
MrgX1 ag – human MrgX1 receptor agonism, primary screen | MrgX1-HEK293 cells, Fluo-4 calcium fluorescence, agonist mode; stronger effect = higher value | 310,000 compounds, 0.44% hits | B-score at 10 µM;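 active = calcium response B-score plate-corrected fluorescence ratio at least 3 library SD, with starting fluorescence B-score inside 5 SD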
Target sequence (Q96LB2 whole entry, looked up): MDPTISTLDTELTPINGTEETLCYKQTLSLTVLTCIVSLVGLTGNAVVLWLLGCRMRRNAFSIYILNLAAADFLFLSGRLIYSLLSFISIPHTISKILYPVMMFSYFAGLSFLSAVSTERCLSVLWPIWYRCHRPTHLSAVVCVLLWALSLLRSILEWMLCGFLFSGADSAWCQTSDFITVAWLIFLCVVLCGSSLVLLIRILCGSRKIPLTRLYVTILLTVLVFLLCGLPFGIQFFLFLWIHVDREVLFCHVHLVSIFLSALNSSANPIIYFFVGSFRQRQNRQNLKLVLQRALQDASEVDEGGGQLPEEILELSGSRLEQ
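Material: MrgX1-expressing HEK293 cells / Dosing: compound as first of three additions / Incubation: overnight seeding, then 1 h dark dye loading / Signal: Fluo-4 NW calcium fluorescence / Evaluation: B-scored fluorescence response ratio / Benchmarks: positive and negative control wells on each plate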
MrgX1 antag – human MrgX1 receptor antagonism, primary screen; MRGX1-HEK293 calcium flux, Fluo-4, BAM8-22 antagonism; stronger effect = lower value; 310,000 compounds, 1.3% hits; B-score at 10 µM;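 active = calcium-response B-score plate-corrected more than 3 library SD below zero, starting fluorescence within 5 deviations, no agonist response on first addition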;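 also: peak minus trough fluorescence over baseline after final BAM8-22 challenge near maximal dose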
MrgX1 allo act – allosterically activates human MrgX1 receptor signaling. AID 588675. B-score at 10 µM. MrgX1-HEK293, Fluo-4 calcium flux, FDSS; stronger effect = higher value. 310,000 compounds, 0.63% hits;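 active = plate-corrected calcium response at least 3 library SD above typical, normal starting fluorescence, not activating the receptor alone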;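 also: compound read alongside a low EC10 to EC30 dose of BAM8-22 agonist; peak minus trough fluorescence over baseline measured at the second addition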
MrgX1 ag reconf – confirmation of human MrgX1 receptor agonists. shares compounds with MrgX1 ag. MrgX1-HEK293, Fluo-4 calcium fluorescence, FDSS. activation, % at 10 µM. 600 compounds, 78% hits. AID 602412;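 active = calcium signal rise, corrected for plate position, at least 3 library SD high, with starting brightness within 5 such deviations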
HEK293 Ca flux – MrgX1 antagonist counter-screen hit in parental HEK293 cells. shares compounds with MrgX1 antag. Fluo-4 calcium fluorescence, FDSS. fluorescence ratio F(max-min)/F0 at 10 µM. 4,000 compounds, 2% hits. AID 624111;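 active = duplicate-averaged calcium fluorescence ratio at least three times the standard deviation of buffer wells, a nonspecific response in parental cells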
HEK293 Ca counter – counter-screen for MrgX1 allosteric activators: effect in parental HEK293 cells | 4,000 compounds, 0.4% hits | parental HEK293 calcium flux, Fluo-4 fluorescence ratio; stronger effect = higher value | fluorescence ratio F(max-min)/F0 at 10 µM | shares compounds with MrgX1 antag | AID 624114;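 active = calcium fluorescence ratio, averaged over duplicates, at least 3 SD of the buffer-well ratio, meaning a nonspecific response in receptor-free cells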;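 also: untransfected parental HEK293 lacking MrgX1 used as counterscreen for MrgX1 allosteric activators; fluorescence change taken during the second addition on a kinetic imager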
HEK293 Ca cntr2 – counter-screen for MrgX1 activators: effect in parental HEK293 cells; Fluo-4 calcium fluorescence (FDSS); stronger effect = higher value; shares compounds with MrgX1 antag; fluorescence ratio F(max-min)/F0 at 10 µM; 4,000 compounds, 8.7% hits;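 active = calcium fluorescence ratio at least three times the spread of buffer wells, meaning a non-specific response in parental cells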
Active calls of the source: *; i = inactive; · = no result given. A selection: hits, their analogues and other compounds. The true share with any hit is near 3.5%.

SMILES	RGS4 block	RGS4 pot	MrgX1 ag	MrgX1 antag	MrgX1 allo act	MrgX1 ag reconf	HEK293 Ca flux	HEK293 Ca counter	HEK293 Ca cntr2
COc1ccc(/C(O)=C/c2nc3ccc(C(=O)NCCc4cccc(C)c4)cc3[nH]c2=O)cc1OC	i	i	28.2*	i	i	i	i	i	i
CC1(C(=O)NC(=S)NNC(=O)c2ccncc2)CCCCC1	i	i	86.7*	i	i	488.6%*	i	i	101*
CCN(c1cccc2ccccc12)S(=O)(=O)c1ccc(Cl)nc1	i	i	i	i	i	·	·	·	·
NC1=NC[C@@H](Cc2ccc(O)cc2)N1CCc1cccc(F)c1	i	i	31*	i	i	171.1%*	i	i	i
O=S1(=O)N=C(N2CCCC2)c2ccccc21	i	i	i	i	i	·	·	·	·
c1csc(C2C3=C(Nc4ncnn42)c2ccccc2OC3)c1 (stereo not drawn)	i	i	31.3*	i	i	121.6%*	i	i	i
Cc1ccc(NC(=O)C2CCCN(S(=O)(=O)c3ccc4[nH]c(=O)ccc4c3)C2)cc1C (stereo not drawn)	i	i	i	i	i	·	·	·	·
CCOC(=O)Cn1c(CCC(=O)O)ccc1-c1ccc(F)cc1	i	i	44.9*	i	i	169.6%*	i	i	i
Nc1c(C(=O)c2ccccc2)sc2snc(SCC(=O)c3ccccc3)c12	i	i	32.4*	i	i	224.7%*	0.413*	i	54.6*
O=C(c1ccc(N2C(=O)C3CCCCC3C2=O)cc1)N1CCCCC1 (stereo not drawn)	i	i	i	i	i	·	·	·	·
O=[N+]([O-])c1ccc(Oc2cnc3ccccc3n2)cc1	i	i	i	i	i	·	·	·	·
COc1ccc(C)cc1N(CC(=O)N1CCCCCC1)S(=O)(=O)c1ccc(C)cc1	i	i	37.1*	i	i	198.4%*	i	i	i
Cc1cccc(C(=O)NC(=S)NNC(=O)c2cccs2)c1	i	i	173*	i	i	646.5%*	i	i	140*
COC(=O)c1ccc(Cl)cc1N(Cc1c(F)cccc1Cl)S(C)(=O)=O	i	i	71.3*	i	i	290.0%*	i	i	60.8*
CC(=O)CCc1oc2c([N+](=O)[O-])cccc2c1-c1ccc(C)o1	i	i	i	i	i	·	·	·	·
CSc1ncccc1C(=O)NCCc1ccc(S(N)(=O)=O)cc1	i	i	32.8*	i	i	i	i	i	i
CCOc1ccc(N(CC(=O)NCc2ccc(F)cc2)C(=O)CCC(=O)Nc2nccs2)cc1	i	i	i	i	i	·	·	·	·
Cc1csc2ncc(C(=O)NCCc3ccccc3)c(=O)n12	i	i	i	i	i	·	·	·	·
CCOC(=O)CN1C(=O)N(c2ccccc2OC)S(=O)(=O)c2ccccc21	i	i	i	i	i	·	·	·	·
CCCCCC(=O)N/N=C(\C)c1ccccn1	i	i	86*	i	i	i	i	i	i
CC1CC(=O)C2=C(C1)Nc1ncnn1C2c1ccccc1 (stereo not drawn)	i	i	i	i	i	·	·	·	·
O=C(NC(=S)NNC(=O)c1cccs1)c1ccccc1	i	i	132*	i	i	546.6%*	i	i	107*
CC(=O)Nc1ccc2nc(NC(=O)C(Cl)(Cl)Cl)sc2c1	i	i	28.9*	i	i	162.0%*	i	i	i
CCCCCN=C(N)N/N=C/c1c[nH]c2ccc(OC)cc12	i	i	74.8*	i	i	487.7%*	i	i	137*
COc1ccc2c(c1)nc(N)n2Cc1ccccc1	i	i	49.1*	i	i	233.0%*	i	i	i
SMILES	RGS4 block	RGS4 pot	MrgX1 ag	MrgX1 antag	MrgX1 allo act	MrgX1 ag reconf	HEK293 Ca flux	HEK293 Ca counter	HEK293 Ca cntr2
CCCc1nc2ccccc2c(=O)n1/N=C/c1c(C)[nH]n(-c2ccc(C)cc2)c1=O	i	i	78.3*	i	i	319.9%*	i	i	91.1*
N/C(=N\N=C/c1ccc(F)cc1)N/N=C\c1ccc(F)cc1	i	i	65.8*	i	i	499.5%*	i	i	75.5*
COC(=O)c1cccc(-c2ccc(C(c3c(C)[nH][nH]c3=O)c3c(C)[nH][nH]c3=O)o2)c1	i	i	43.2*	i	i	191.9%*	i	i	45.6*
Cc1cc(N2CCCCC2)nc(N)n1	i	i	101*	i	i	519.8%*	i	i	123*
COc1cc(/C=C2\SC(=S)N(NS(=O)(=O)c3ccc(C)cc3)C2=O)ccc1O	i	-7.73*	116*	i	i	554.7%*	0.384*	i	149*
Cc1sc(NC(=O)C2CCCCC2C(=O)O)c(C(N)=O)c1-c1ccc(C(C)(C)C)cc1 (stereo not drawn)	i	i	94.9*	i	i	298.6%*	i	i	67.9*
CCn1c(-c2ccc(N(C)C)cc2)nc2ccccc21	i	i	30.5*	i	i	87.2%*	i	i	i
Cc1cccc(N=C2NC(=O)/C(=C/c3cccnc3)S2)c1C	i	i	i	i	i	·	·	·	·
CN(C)c1ccc(/C=C(\Cl)c2nc3ccccc3s2)cc1	·	·	i	i	i	·	·	·	·
O=C(O)C/C(=C\c1cc(Cl)c2c(c1)OCO2)c1nc2ccccc2s1	i	i	34.8*	i	i	91.3%*	i	i	i
O=C(CSc1ccc(Cl)cc1)N1CCN(c2c(Cl)cccc2[N+](=O)[O-])CC1	i	i	i	i	i	·	·	·	·
COC(=O)c1c(NC(=O)CN2CCN(C(=O)c3ccco3)CC2)c2c(C)cccc2n1C	i	i	i	i	i	·	·	·	·
CCOc1ccccc1N1C(=O)c2ccc(C(=O)Nc3cccnc3)cc2C1=O	i	i	i	i	i	·	·	·	·
CCOc1cc(C(=O)NC(=S)Nc2nc(C)cc(C)n2)cc(OCC)c1OCC	i	i	i	i	i	·	·	·	·
